ChEMBL document CHEMBL1142125, “Bioactive lignans from Peperomia duclouxii” (J Nat Prod, 2007)
pIC50: −log10 of the molar value. Converted amounts (≈) assume the structure as drawn.

Key:
[1] = Effect on calcein accumulation in human multidrug-resistant 2780AD cells at 25 ug/mL relative to control; format: functional, A2780 ADR
Method in brief: (§1)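 Calcein accumulation assay. Multidrug-resistant human ovarian cancer 2780AD (AD10) cells were grown in RPMI-1640 with 10% (v/v) FBS and 80 µg/mL kanamycin. Calcein formed from calcein AM by endogenous esterase served as the efflux probe. Cells were tested at 0.25, 2.5 and 25 µg/mL. Read-out was fluorescence per well, as the mean of triplicates, expressed relative to the untreated control or to the verapamil positive control.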

[2] = Effect on calcein accumulation in human multidrug-resistant 2780AD cells at 2.5 ug/mL relative to control; format: functional, A2780 ADR; method in brief: as §1
[3] = Effect on calcein accumulation in human multidrug-resistant 2780AD cells at 25 ug/mL relative to verapamil; format: functional, A2780 ADR; method in brief: as §1
[4] = Effect on calcein accumulation in human multidrug-resistant 2780AD cells at 2.5 ug/mL relative to verapamil; format: functional, A2780 ADR; method in brief: as §1
[5] = Effect on calcein accumulation in human multidrug-resistant 2780AD cells at 0.25 ug/mL relative to control; format: functional, A2780 ADR; method in brief: as §1
[6] = Effect on calcein accumulation in human multidrug-resistant 2780AD cells at 0.25 ug/mL relative to verapamil; format: functional, A2780 ADR; method in brief: as §1
WI-38 VA13 = assay: Growth inhibition of human VA13 cells; format: functional, cell-based
Method in brief: (§2)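 Growth inhibition assays. WI-38 cells were kept in Eagle's MEM and VA-13 cells in RITC 80-7, both with 10% (v/v) FBS and 80 µg/mL kanamycin. HepG2 cells were kept in D-MEM with 10% (v/v) FBS and 80 µg/mL kanamycin. IC50 is the concentration giving 50% growth inhibition.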

HepG2 = assay: Growth inhibition of human HepG2 cells; format: functional, cell-based; method in brief: as §2
WI-38 = assay: Growth inhibition of human WI38 cells; format: functional, cell-based; method in brief: as §2
A549 [7] = assay: Inhibition of TNF-alpha-induced ICAM1 in human A549 cells; format: functional, cell-based
Method in brief: (§3)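 ICAM-1 induction assay. Human A549 cells were grown in RPMI 1640 with heat-inactivated 10% FBS, penicillin G and streptomycin. Cells were stimulated with recombinant IL-1α or TNF-α. Cell-surface ICAM-1 was detected with mouse anti-human ICAM-1 antibody C167 plus a peroxidase-conjugated goat anti-mouse IgG, and an IC50 was derived.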

A549 [8] = assay: Inhibition of IL-1-alpha-induced ICAM1 in human A549 cells; format: functional, cell-based; method in brief: as §3
A549 [9] = assay: Cytotoxicity against human A549 cells by MTT assay; format: cell-based
Method in brief: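 Cell viability was measured by MTT assay in human A549 cells grown in RPMI 1640 with heat-inactivated 10% FBS, penicillin G and streptomycin. This was done alongside the IL-1α/TNF-α-stimulated ICAM-1 induction assay, and an IC50 was derived.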

Compound	IC50 (HepG2) [µg/mL]	pIC50 (A549 [7])	pIC50 (A549 [8])	Activity [1] [%]	Activity [2] [%]	Activity [3] [%]	Activity [4] [%]	Activity [5] [%]	Activity [6] [%]	IC50 (WI-38 VA13) [µg/mL]	IC50 (WI-38) [µg/mL]	pIC50 (A549 [9])
COc1ccc(CCN(C)CCCC(C#N)(c2ccc(OC)c(OC)c2)C(C)C)cc1OC (configuration not stated) [VERAPAMIL]				145	114	100	100	99	100			
CC(=O)O[C@H]1C(=O)[C@@]2(C)[C@H]([C@H](OC(=O)c3ccccc3)[C@]3(O)C[C@H](OC(=O)[C@H](O)[C@@H](NC(=O)c4ccccc4)c4ccccc4)C(C)=C1C3(C)C)[C@]1(OC(C)=O)CO[C@@H]1C[C@@H]2O [PACLITAXEL]	0.05 (≈ 0.0586 µM)									0.01 (≈ 0.0117 µM)	0.02 (≈ 0.0234 µM)	
COc1cc([C@@H]2c3c(cc4c(c3OC)OCO4)C[C@H](COC(C)=O)[C@@H]2COC(C)=O)cc(OC)c1O	74.4 (≈ 148 µM)	4.87	3.97							62.4 (≈ 124 µM)	41.3 (≈ 82.2 µM)	< 3.50
COc1cccc2c1C(=O)c1c(O)c3c(c(O)c1C2=O)C[C@@](O)(C(=O)CO)C[C@@H]3O[C@H]1C[C@H](N)[C@H](O)[C@H](C)O1 [DOXORUBICIN]	0.48 (≈ 0.883 µM)									0.08 (≈ 0.147 µM)	0.76 (≈ 1.4 µM)	

Further lines, with some results ahead:

IC50 (HepG2) [µg/mL]	pIC50 (A549 [7])	pIC50 (A549 [8])	Compound	Activity [1] [%]	Activity [2] [%]	Activity [3] [%]	Activity [4] [%]	Activity [5] [%]	Activity [6] [%]	IC50 (WI-38 VA13) [µg/mL]	IC50 (WI-38) [µg/mL]	pIC50 (A549 [9])
60.2 (≈ 205 µM)			COc1cc([C@H]2OC[C@@H]3C(=O)OC[C@@H]32)cc(OC)c1OC [ZHEPIRESINOL]							50.7 (≈ 172 µM)	57.7 (≈ 196 µM)	
> 100			COc1cc([C@@H]2OC[C@@H]3[C@H]2CO[C@H]3c2cc(OC)c3c(c2)OCO3)cc(OC)c1O							> 100	96.6 (≈ 232 µM)	
> 100			COc1cc([C@H]2OC[C@H]3[C@@H]2CO[C@@H]3c2ccc3c(c2)OCO3)cc(OC)c1O							> 100	> 100	
72 (≈ 173 µM)			COc1cc(C[C@H]2CO[C@H](c3cc(OC)c4c(c3)OCO4)[C@H]2CO)cc2c1OCO2							99.1 (≈ 238 µM)	74.3 (≈ 178 µM)	
13.2 (≈ 32.8 µM)			COc1cc([C@@H]2OC[C@@H]3[C@H]2CO[C@H]3c2cc(OC)c3c(c2)OCO3)cc(O)c1O	169	105	117	92	101	103	5.3 (≈ 13.2 µM)	49.8 (≈ 124 µM)	
84.7 (≈ 218 µM)			COc1cc([C@H]2OC[C@@H]3C(c4cc(OC)c(O)c(OC)c4)OC[C@H]23)ccc1O (some centres not stated) [MEDIORESINOL]							> 100	76.9 (≈ 198 µM)	
